In ChEMBL document CHEMBL1671627, “Increasing trends in antimicrobial resistance among clinically important anaerobes and Bacteroides fragilis isolates causing nosocomial infections: emerging resistance to carbapenems” (2008):
Converted amounts (≈) assume the structure as drawn.

Tests used:
Phocaeicola vulgatus [1] = assay: Antibacterial activity against beta-lactamase producing Bacteroides vulgatus assessed as susceptible isolates by CLSI agar dilution method in presence of clavulanate; assay type: functional
In short: (§1)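 CLSI agar dilution MICs for anaerobic blood isolates (nonduplicate) collected from bloodstream-infection patients at a Taiwanese tertiary hospital, January–December 2006. Isolates were spotted by Steers replicator onto supplemented Brucella blood agar and incubated anaerobically for 48 h at 35°C. MIC was the lowest drug concentration inhibiting growth. Each run included B. fragilis ATCC 25285, B. thetaiotaomicron ATCC 29741 and E. lentum ATCC 43055 as quality-control strains.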

[2] = system: Peptoniphilus asaccharolyticus; assay: Antibacterial activity against beta-lactamase producing Peptoniphilus asaccharolyticus assessed as susceptible isolates by CLSI agar dilution method in presence of clavulanate; assay type: functional; in short: as §1
[3] = system: Peptostreptococcus anaerobius; assay: Antibacterial activity against beta-lactamase producing Peptostreptococcus anaerobius by CLSI agar dilution method in presence of clavulanate; assay type: functional; in short: as §1
Fusobacterium mortiferum = assay: Antibacterial activity against Fusobacterium mortiferum assessed as susceptible isolates by CLSI agar dilution method in presence of clavulanate; assay type: functional
In short: (§2)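 Agar dilution per CLSI guidelines on nonduplicate anaerobic bloodstream isolates collected at NTUH, January to December 2006. Isolates were spotted by Steers replicator onto supplemented Brucella blood agar and incubated anaerobically for 48 h at 35°C. MIC was the lowest drug concentration that inhibited growth. B. fragilis ATCC 25285, B. thetaiotaomicron ATCC 29741 and E. lentum ATCC 43055 were run as QC in each run.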

Phocaeicola vulgatus [4] = assay: Antibacterial activity against beta-lactamase producing Bacteroides vulgatus assessed as resistant isolates by CLSI agar dilution method in presence of clavulanate; assay type: functional
In short: (§3)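 207 nonduplicate anaerobic blood isolates from patients with bloodstream infections at NTUH, collected January–December 2006. MICs were determined by agar dilution following CLSI guidelines. Inocula were applied with a Steers replicator onto supplemented Brucella blood agar and incubated 48 h at 35°C in an anaerobic chamber. MIC was the lowest concentration inhibiting growth. B. fragilis ATCC 25285, B. thetaiotaomicron ATCC 29741 and E. lentum ATCC 43055 served as controls in each run.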

Fusobacterium nucleatum [5] = assay: Antibacterial activity against Fusobacterium nucleatum by CLSI agar dilution method in presence of clavulanate; assay type: functional; in short: as §2
Finegoldia magna [6] = assay: Antibacterial activity against beta-lactamase producing Finegoldia magna by CLSI agar dilution method in presence of clavulanate; assay type: functional; in short: as §1
[7] = system: Clostridium paraputrificum; assay: Antibacterial activity against beta-lactamase producing Clostridium paraputrificum by CLSI agar dilution method in presence of clavulanate; assay type: functional; in short: as §1
Prevotella buccae [8] = assay: Antibacterial activity against Prevotella buccae assessed as susceptible isolates by CLSI agar dilution method in presence of clavulanate; assay type: functional, Segatella buccae; in short: as §2
[9] = system: Clostridium paraputrificum; assay: Antibacterial activity against beta-lactamase producing Clostridium paraputrificum assessed as resistant isolates by CLSI agar dilution method in presence of clavulanate; assay type: functional; in short: as §3
[10] = system: Fusobacterium necrophorum; assay: Antibacterial activity against Fusobacterium necrophorum by CLSI agar dilution method in presence of clavulanate; assay type: functional; in short: as §2
[11] = system: Bacteroides thetaiotaomicron; assay: Antibacterial activity against beta-lactamase producing Bacteroides thetaiotaomicron assessed as resistant isolates by CLSI agar dilution method in presence of clavulanate; assay type: functional; in short: as §3
Fusobacterium nucleatum [12] = assay: Antibacterial activity against Fusobacterium nucleatum assessed as resistant isolates by CLSI agar dilution method in presence of clavulanate; assay type: functional; in short: as §3
Clostridium septicum = assay: Antibacterial activity against beta-lactamase producing Clostridium septicum assessed as susceptible isolates by CLSI agar dilution method in presence of clavulanate; assay type: functional; in short: as §1
Prevotella buccae [13] = assay: Antibacterial activity against Prevotella buccae by CLSI agar dilution method in presence of clavulanate; assay type: functional; conditions: Segatella buccae; in short: as §2
Prevotella intermedia [14] = assay: Antibacterial activity against Prevotella intermedia assessed as resistant isolates by CLSI agar dilution method; assay type: functional
[15] = system: Prevotella melaninogenica; assay: Antibacterial activity against Prevotella melaninogenica assessed as resistant isolates by CLSI agar dilution method in presence of Tazobactam; assay type: functional; in short: as §3
[16] = system: Peptostreptococcus anaerobius; assay: Antibacterial activity against beta-lactamase producing Peptostreptococcus anaerobius by CLSI agar dilution method in presence of Tazobactam; assay type: functional; in short: as §1
Phocaeicola vulgatus [17] = assay: Antibacterial activity against beta-lactamase producing Bacteroides vulgatus by CLSI agar dilution method in presence of Tazobactam; assay type: functional; in short: as §1
[18] = system: Peptostreptococcus anaerobius; assay: Antibacterial activity against beta-lactamase producing Peptostreptococcus anaerobius assessed as resistant isolates by CLSI agar dilution method in presence of Tazobactam; assay type: functional; in short: as §3
[19] = system: Prevotella melaninogenica; assay: Antibacterial activity against Prevotella melaninogenica by CLSI agar dilution method; assay type: functional
[20] = system: Peptoniphilus asaccharolyticus; assay: Antibacterial activity against beta-lactamase producing Peptoniphilus asaccharolyticus assessed as susceptible isolates by CLSI agar dilution method; assay type: functional
[21] = system: Clostridium paraputrificum; assay: Antibacterial activity against beta-lactamase producing Clostridium paraputrificum assessed as resistant isolates by CLSI agar dilution method in presence of Tazobactam; assay type: functional; in short: as §3
Prevotella intermedia [22] = assay: Antibacterial activity against Prevotella intermedia assessed as susceptible isolates by CLSI agar dilution method in presence of Tazobactam; assay type: functional; in short: as §2
[23] = system: Prevotella melaninogenica; assay: Antibacterial activity against Prevotella melaninogenica assessed as susceptible isolates by CLSI agar dilution method; assay type: functional
Fusobacterium nucleatum [24] = assay: Antibacterial activity against Fusobacterium nucleatum by CLSI agar dilution method in presence of Tazobactam; assay type: functional; in short: as §2
[25] = system: Clostridium paraputrificum; assay: Antibacterial activity against beta-lactamase producing Clostridium paraputrificum by CLSI agar dilution method in presence of Tazobactam; assay type: functional; in short: as §1
Clostridium perfringens = assay: microbe, parasite or virus in culture; assay type: functional
[26] = system: Fusobacterium necrophorum; assay: Antibacterial activity against Fusobacterium necrophorum by CLSI agar dilution method in presence of Tazobactam; assay type: functional; in short: as §2
Parvimonas micra = assay: Antibacterial activity against beta-lactamase producing Micromonas micros by CLSI agar dilution method; assay type: functional
Clostridium tertium = assay: Antibacterial activity against beta-lactamase producing Clostridium tertium assessed as resistant isolates by CLSI agar dilution method; assay type: functional
Prevotella bivia = assay: Antibacterial activity against Prevotella bivia by CLSI agar dilution method in presence of Tazobactam; assay type: functional; in short: as §2
Veillonella parvula = assay: Antibacterial activity against Veillonella parvula by CLSI agar dilution method; assay type: functional
[27] = system: Peptostreptococcus anaerobius; assay: Antibacterial activity against beta-lactamase producing Peptostreptococcus anaerobius by CLSI agar dilution method; assay type: functional
[28] = system: Fusobacterium necrophorum; assay: Antibacterial activity against Fusobacterium necrophorum assessed as resistant isolates by CLSI agar dilution method in presence of Tazobactam; assay type: functional; in short: as §3
Bacteroides fragilis = assay: Antibacterial activity against Bacteroides fragilis assessed as susceptible isolates by CLSI agar dilution method; assay type: functional
Finegoldia magna [29] = assay: Antibacterial activity against beta-lactamase producing Finegoldia magna by CLSI agar dilution method; assay type: functional

CC1(C)S[C@@H]2[C@H](NC(=O)[C@H](N)c3ccc(O)cc3)C(=O)N2[C@H]1C(=O)O [AMOXICILLIN]
Activity (Phocaeicola vulgatus [1]): 53%
Activity [2]: 94%
MIC50 [3]: 0.25 µg/mL
MIC90 [3]: 2 µg/mL
Activity (Fusobacterium mortiferum): 89%
Activity (Phocaeicola vulgatus [4]): 30%
MIC50 (Fusobacterium nucleatum [5]): 2 µg/mL
MIC90 (Fusobacterium nucleatum [5]): 4 µg/mL
MIC50 (Finegoldia magna [6]): 0.25 µg/mL
MIC90 (Finegoldia magna [6]): 2 µg/mL
MIC50 [7]: 0.5 µg/mL
MIC90 [7]: 2 µg/mL
Activity (Prevotella buccae [8]): 81%
Activity [9]: 4%
MIC50 [10]: 2 µg/mL
MIC90 [10]: 4 µg/mL
Activity [11]: 33%
Activity (Fusobacterium nucleatum [12]): 7%
Activity (Clostridium septicum): 96%
MIC50 (Prevotella buccae [13]): 4 µg/mL
MIC90 (Prevotella buccae [13]): 16 µg/mL

CCN1CCN(C(=O)N[C@@H](C(=O)N[C@@H]2C(=O)N3[C@@H]2SC(C)(C)[C@@H]3C(=O)O)c2ccccc2)C(=O)C1=O [PIPERACILLIN]
Activity (Prevotella intermedia [14]): 22%
Activity [15]: 0%
MIC [16]: 0.03 µg/mL
MIC50 [16]: 0.03 µg/mL
MIC90 [16]: 2 µg/mL
MIC50 (Phocaeicola vulgatus [17]): 8 µg/mL
MIC90 (Phocaeicola vulgatus [17]): 16 µg/mL
Activity [18]: 0%
MIC50 [19]: 16 µg/mL (≈ 30.9 µM)
MIC90 [19]: 128 µg/mL (≈ 247 µM)
Activity [20]: 97%
Activity [21]: 0%
Activity (Prevotella intermedia [22]): 100%
Activity [23]: 71%
MIC50 (Fusobacterium nucleatum [24]): 0.5 µg/mL
MIC90 (Fusobacterium nucleatum [24]): 2 µg/mL
MIC50 [25]: 0.5 µg/mL
MIC90 [25]: 2 µg/mL
MIC50 (Clostridium perfringens): 0.25 µg/mL (≈ 0.483 µM)
MIC90 (Clostridium perfringens): 2 µg/mL (≈ 3.86 µM)
MIC50 [26]: 0.5 µg/mL
MIC90 [26]: 2 µg/mL
MIC50 (Parvimonas micra): 0.12 µg/mL (≈ 0.232 µM)
MIC90 (Parvimonas micra): 8 µg/mL (≈ 15.5 µM)
Activity (Clostridium tertium): 0%
MIC (Prevotella bivia): 0.03 µg/mL
MIC50 (Prevotella bivia): 0.03 µg/mL
MIC90 (Prevotella bivia): 1 µg/mL
MIC (Veillonella parvula): 1 µg/mL (≈ 1.93 µM)
MIC50 [27]: 0.12 µg/mL (≈ 0.232 µM)
MIC90 [27]: 8 µg/mL (≈ 15.5 µM)
Activity [28]: 0%
Activity (Bacteroides fragilis): 62%
MIC50 (Finegoldia magna [29]): 0.12 µg/mL (≈ 0.232 µM)
MIC90 (Finegoldia magna [29]): 8 µg/mL (≈ 15.5 µM)
